Compound activity (PubChem)
Most compounds without a hit are left out; they make up all but 12% or so of the library.
MT stabilize HCS = microtubule stabilizers in HeLa cells; HeLa tubulin immunostaining HCS, 24 h; share of cells brighter than vehicle mean+2SD; % tubulin-high responders, % at 10 µM; 200,000 compounds, 0.83% hits;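 active = plate Z-score above 3 for both tubulin-high and condensed-nucleus cell shares, with cell loss under 80%, at 10 µM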;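 note: anti alpha tubulin signal scored within the nucleus-defined area of each cell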
CHOP inhibitor = blocks CHOP induction under ER stress | CHO-K1 CHOP-promoter luciferase, tunicamycin-induced, 15-18 h | inhibition, % at 10 µM | 220,000 compounds, 3.8% hits;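 active = compounds that reduced the stress-induced luciferase reporter signal by more than about 70% of percent inhibition, limit read from the data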;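 note: 0% = tunicamycin plus vehicle and 100% = wells without tunicamycin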
Autophagy HCS = modulators of autophagy; calls only at 10 µM (by protocol); MEF GFP-LC3 puncta imaging; test concentration mostly 10 µM; 190,000 compounds, 0.98% hits;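 active = percentage of spot-positive cells more than 3 SD above its plate mean, without a fluorescence outlier flag or 80% toxicity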;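 note: spot-positive cell cutoff set from DMSO-treated cells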
Dynein cargo inh = dynein cargo transport inhibition; 3617.4 mouse cells, GR-EGFP nuclear translocation imaging; test concentration mostly 20 µM; stimulated with dexamethasone, 1 µM; stronger effect = lower value; z-score, hits read low; 220,000 compounds, 0.47% hits;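 active = plate z-score of nuclear minus cytoplasmic receptor signal below a set negative limit, without overly bright fluorescence or cell loss, cut at about -3.5 in these data, passing the limit was not always enough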;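 note: z-score of nuclear minus cytoplasmic ring GR-EGFP intensity difference per well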
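Also added: dexamethasone, 1.0 µM final. Medium: tet-free, stripped-serum medium. Detection: fixed, Hoechst-stained cells imaged at 10x for EGFP. Read-out: nuclear-to-cytoplasmic GR-EGFP distribution per well. Times: induction 48 h, compound 1 h, agonist 30 min.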
b-catenin transl = modulators of beta-catenin nuclear translocation | nuclear translocation activity, % at 5 µM | HeLa beta-catenin nuclear translocation, immunofluorescence imaging | 190,000 compounds, 0.3% hits | AID 1665;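 active = nuclear translocation activity above 50% at 5 µM, with a well cell count of 50 or more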;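 note: per-cell ratio of nuclear to cytoplasmic median beta-catenin stain intensity; plate controls were DMSO negative control for no effect and GSK-3 inhibitor IX positive control for full effect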
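Technique: fluorescence imaging of beta-catenin antibody stain plus DAPI / Material: human HeLa cell line / Incubation: compound treatment 24 h, 37°C, 5% CO2 / Read-out basis: % activation of per-cell nuclear versus cytoplasmic median beta-catenin signal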
L major viab = inhibitors of Leishmania major promastigote growth; Leishmania major promastigotes, resazurin fluorescence viability; 200,000 compounds, 9% hits; AID 1063; inhibition, % at 10 µM; in the data active = inhibition above about 50%;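 note: promastigotes grown with compound for 44 hours at 28 °C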
Active calls of the source: *; i = inactive; . = no result shown.

SMILES | MT stabilize HCS | CHOP inhibitor | Autophagy HCS | Dynein cargo inh | b-catenin transl | L major viab
CCOc1ccccc1C(=O)N[C@H](C(=O)Nc1cc(S(=O)(=O)N(C)C)ccc1OC)C(C)C | 6 | 17 | i | -0.077 | -1 | 5
Cc1ccc2nc(-c3ccccc3Cl)cc(C(=O)Nc3cc(C)on3)c2c1 | 1 | 8 | i | 0.41 | 2 | 55*
COc1ccc(/C=N/NC(N)=S)cc1OC(=O)c1ccccc1 | 38* | 46 | i | 0.59 | 0 | 79*
COCc1ccc(C(=O)N2CCCC(CCC(=O)NCc3ccccc3F)C2)o1 (centres undefined) | 24* | 4 | i | 2.6 | 41 | 0
CCOc1cc(Br)ccc1S(=O)(=O)N1CC(C)OC(C)C1 (centres undefined) | 2 | 32 | i | -0.18 | -2 | -1
O=C(NNc1cccc(Cl)n1)Nc1cccc(Cl)c1 | 2 | 12 | i | 0.14 | -3 | 97*
CCn1nc(C)c(CN2CCc3c([nH]c4ccccc34)C2c2ccc(F)c(OC)c2)c1C (centres undefined) | 3 | 29 | i | -0.94 | 3 | 74*
Cn1c(=O)c2c(SCC(=O)NCCc3ccccc3)nc(C3CC3)nc2n(C)c1=O | . | 7 | . | -0.66 | -1 | .
Cc1nnc(SCc2c(Cl)cccc2[N+](=O)[O-])s1 | 4 | 23 | i | 0.015 | -3 | 80*
CCOc1cc(C(=O)NCc2ccc(C)cc2)ccc1OCC(=O)N1CCOCC1 | 3 | -11 | i | 0.27 | -2 | -4
O=c1c2ccccc2[nH]c(=S)n1CCc1ccccc1 | 4 | 73* | i | 0.44 | 1 | -8
COc1ccc(CN(CCC(c2ccccc2)C2CCOC(C)(C)C2)C(C)=O)cc1 (centres undefined) | 4 | 4 | i | -0.2 | -3 | 83*
Cc1cc(C(=O)COC(=O)c2ccc[nH]c2=O)c(C)n1-c1ccc(F)cc1 | 2 | 75* | i | 0.44 | -2 | 69*
CCCC(=O)Nc1ccc(C(=O)NNC(=S)NC(=O)c2ccc(Br)o2)cc1 | 7 | 35 | i | -0.62 | -4 | -3
CN1CCN(c2ccc(C(=O)c3ccc(F)cc3)cc2)CC1 | 2 | -1 | i | -0.15 | -4 | 68*
CC1(C)[C@@H](O)CC[C@]2(C)C3C(O)C=C4[C@H]5C[C@@](C)(C(=O)O)CC[C@]5(C)CC[C@]4(C)[C@]3(C)CC[C@@H]12 (some centres undefined) | . | 68 | . | 0.31 | -2 | .
CC(C)N(CC#CCC(O)(c1ccccc1)c1ccccc1)C(C)C | 3 | 6 | i | -0.077 | -2 | 88*
CC(=O)NCC(=O)N(C)C(C(=O)Nc1ccc(C(C)C)cc1)c1ccccc1 (centres undefined) | 1 | 13 | i | -0.7 | 3 | 23
COc1cccc(NC(=S)NN=C2CCCCCC2)c1 | 2 | -56 | i | 0.13 | -2 | 47
CC1CCC(C(=O)c2c(O)c3ccccc3oc2=O)CC1 (centres undefined) | 3 | 66 | i | 0.46 | . | 99*
CCc1ccc(NC2=CC(=O)CC(c3ccco3)C2)cc1 (centres undefined) | 4 | 24 | i | -1.2 | -7 | 63*
O=C(c1nn2c(C(F)(F)F)cc(-c3ccco3)nc2c1Br)N1CCCc2ccccc21 | 63* | 46 | i | 0.24 | -1 | 9
CCCC(=O)NC(=S)N1CCN(c2ccc([N+](=O)[O-])cc2)CC1 | 4 | 59 | i | 0.26 | 0 | 70*
O=S(=O)(N1CCCCC1)N1CCN(CC(O)COc2ccc3cc(Br)ccc3c2)CC1 (centres undefined) | 5 | 87* | i | -0.35 | . | -4
O=C(CCNc1ccc(Cl)c(C(F)(F)F)c1)c1ccco1 | 3 | 46 | i | 0.59 | 1 | 35
Cc1nnc(SC(=O)N2c3ccccc3Sc3ccccc32)s1 | 36 | 24 | i | -2.9 | 2 | 63*
